Activity calls are given as the source filed them. The calls are words filed in the database; no cut-off is given here.
Assays:
Blood [1] = test: Inhibition of PGE2 production in LPS-stimulated human whole blood; assay type: functional, tissue-based
[2] = Half life in rat at 5 mg/kg, iv administered as single dose; assay type: ADME, organism-based; design: dose 5 mg/kg, route intravenous; conditions: in vivo
Prostaglandin E synthase [3] = target: T1, Prostaglandin E synthase (Homo sapiens, UniProt O14684); test: Displacement of [3H]PGH2 from human recombinant PGES1 expressed in CHOK1 cells; assay type: cell-based, CHO-K1
T1 sequence (O14684 whole entry): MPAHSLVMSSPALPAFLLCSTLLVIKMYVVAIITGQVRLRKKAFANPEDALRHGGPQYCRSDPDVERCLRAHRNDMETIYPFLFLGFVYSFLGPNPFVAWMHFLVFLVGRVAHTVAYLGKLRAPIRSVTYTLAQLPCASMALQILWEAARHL

[4] = target: Prostaglandin E synthase 2 (Homo sapiens, UniProt Q9H7Z7); test: Inhibition of human PGES2
A549 = test: Inhibition of PGF2alpha production in human A549 cells in presence of 50% fetal bovine serum; assay type: functional, cell-based
Thromboxane-A synthase = target: T2, Thromboxane-A synthase (Homo sapiens, UniProt P24557); test: Inhibition of TX synthase
T2 sequence (P24557 whole entry): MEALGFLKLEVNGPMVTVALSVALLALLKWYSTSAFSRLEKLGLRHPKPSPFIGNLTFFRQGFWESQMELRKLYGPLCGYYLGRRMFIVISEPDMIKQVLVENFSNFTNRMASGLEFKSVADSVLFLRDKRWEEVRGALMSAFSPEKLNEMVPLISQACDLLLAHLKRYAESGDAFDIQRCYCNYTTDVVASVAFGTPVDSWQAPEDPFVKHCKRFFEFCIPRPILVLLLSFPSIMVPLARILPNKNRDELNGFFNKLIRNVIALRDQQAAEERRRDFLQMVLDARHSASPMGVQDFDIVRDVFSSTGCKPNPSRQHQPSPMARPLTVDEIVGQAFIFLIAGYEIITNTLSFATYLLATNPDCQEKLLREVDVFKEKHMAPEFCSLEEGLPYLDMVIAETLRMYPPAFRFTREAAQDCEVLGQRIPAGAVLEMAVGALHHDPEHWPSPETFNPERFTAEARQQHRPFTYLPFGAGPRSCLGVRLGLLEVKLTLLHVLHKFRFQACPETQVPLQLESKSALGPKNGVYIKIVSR

Blood [5] = test: Inhibition of PGI2 production in LPS-stimulated human whole blood; assay type: functional, tissue-based
Cavia porcellus = test: Analgesic activity against LPS-induced thermal hyperalgesia in po dosed Hartley guinea pig assessed as decrease in paw withdrawal latency administered 1 hr before LPS challenge measured after […]; assay type: functional
[6] = Metabolic stability in human liver hepatocytes assessed as compound remaining after 2 hrs; assay type: ADME, cell-based, Hepatocyte; conditions: read-out: Stability
Method in brief: (§1)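 Compound incubated with hepatocytes (rat or human) for 2 h at 37 °C; read-out is % parent compound remaining; values are means of at least two experiments.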

Blood [7] = test: Inhibition of TXB2 production in LPS-stimulated human whole blood; assay type: functional, tissue-based
Blood [8] = test: Inhibition of PGD2 production in LPS-stimulated human whole blood; assay type: functional, tissue-based
[9] = Inhibition of PGES1 in guinea pig whole blood; assay type: tissue-based; conditions: Cavia porcellus
[10] = Metabolic stability in rat liver hepatocytes assessed as compound remaining after 2 hrs; assay type: ADME, cell-based, Hepatocyte; conditions: read-out: Stability; method in brief: as §1
[11] = Oral bioavailability in rat at 20 mg/kg administered as single dose; assay type: ADME, organism-based; conditions: in vivo
[12] = Tmax in rat at 20 mg/kg; assay type: ADME, organism-based; design: dose 20 mg/kg; conditions: in vivo
Blood [13] = test: Inhibition of TXA2 production in human whole blood; assay type: functional, tissue-based
Prostaglandin E synthase [14] = target: T1, Prostaglandin E synthase; test: Inhibition of mPGES1 in IL-1-beta-stimulated human A549 cells assessed as blockade of PGH2 to PGE2 conversion in presence of 50% fetal bovine serum; assay type: cell-based
[15] = Half life in monkey; assay type: ADME, organism-based, Macaca mulatta; conditions: rhesus monkey, in vivo

Chain of Prostaglandin E synthase 2 (Q9H7Z7 whole entry): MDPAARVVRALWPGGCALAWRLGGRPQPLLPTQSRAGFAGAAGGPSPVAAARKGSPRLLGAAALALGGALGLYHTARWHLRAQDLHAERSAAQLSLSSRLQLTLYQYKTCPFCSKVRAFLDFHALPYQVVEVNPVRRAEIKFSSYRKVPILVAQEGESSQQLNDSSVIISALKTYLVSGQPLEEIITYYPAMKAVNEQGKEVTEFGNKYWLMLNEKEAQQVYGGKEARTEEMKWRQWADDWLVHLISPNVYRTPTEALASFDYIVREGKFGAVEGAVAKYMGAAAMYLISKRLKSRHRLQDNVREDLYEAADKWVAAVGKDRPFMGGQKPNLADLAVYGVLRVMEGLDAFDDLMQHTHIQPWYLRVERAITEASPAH

Row | Compound | IC50 (Blood [1]) [nM] | IC50 (Prostaglandin E synthase [3]) [nM] | half-life [2] [h] | also measured
1 | CC(C)(O)C#Cc1ccc2c(c1)c1cc(Cl)ccc1c1nc(-c3c(C#N)cccc3C#N)[nH]c21 | 200 | – | 20 | IC50 [4]: > 30000 nM; IC50 (A549): > 40000 nM; IC50 (Thromboxane-A synthase): 800 nM; Activity (Blood [5]): inactive; ED50 (Cavia porcellus): 30 mg/kg; remaining at 2 h [6]: 97%; IC50 (Blood [7]): > 40000 nM; Activity (Blood [8]): inactive; IC50 [9]: 100 nM; remaining at 2 h [10]: 97%
2 | CC(C)(O)Cc1ccc2c(c1)c1cc(OCCC3CC3)ccc1c1[nH]c(-c3c(C#N)cc(F)cc3C#N)nc21 | – | – | 2.3 | IC50 [4]: > 30000 nM; IC50 (Thromboxane-A synthase): 30000 nM; remaining at 2 h [6]: 81%; bioavailability [11]: 68%; remaining at 2 h [10]: 68%
3 | CC(C)(O)Cc1ccc2c(c1)c1cc(Cl)ccc1c1nc(-c3c(C#N)cccc3C#N)[nH]c21 | 250 | 2 | 8.4 | Tmax [12]: 1 h
4 | CC(C)(O)Cc1ccc2c(c1)c1cc(OCCCC(F)(F)F)ccc1c1nc(-c3c(C#N)cccc3C#N)[nH]c21 | 250 | 1 | 3.3 | remaining at 2 h [6]: 98%; bioavailability [11]: 85%; remaining at 2 h [10]: 92%
5 | N#Cc1cccc(C#N)c1-c1nc2c3ccc(Cl)cc3c3cc(C#Cc4cccnc4)ccc3c2[nH]1 | 530 | – | – | –
6 | CS(=O)(=O)c1ccc(-c2ccc3c(c2)c2cc(Cl)ccc2c2nc(-c4c(C#N)cccc4C#N)[nH]c32)cc1 | 410 | – | – | –
7 | COCC#Cc1ccc2c(c1)c1cc(Cl)ccc1c1nc(-c3c(C#N)cccc3C#N)[nH]c21 | 1100 | – | – | –
8 | CC(C)(O)CCc1ccc2c(c1)c1cc(Cl)ccc1c1nc(-c3c(C#N)cccc3C#N)[nH]c21 | 200 | – | 14 | –
9 | CC(=O)c1ccc2c(c1)c1cc(C(C)=O)ccc1c1[nH]c(-c3c(F)cccc3Cl)nc21 | – | 122 | – | IC50 (Prostaglandin E synthase [14]): > 50000 nM
10 | N#Cc1cccc(C#N)c1-c1nc2c3ccc(Cl)cc3c3cc(OCCn4cccc4)ccc3c2[nH]1 | 380 | – | – | –
11 | N#Cc1cccc(C#N)c1-c1nc2c3ccc(Cl)cc3c3cc(C#CC4(O)CCCC4)ccc3c2[nH]1 | 260 | – | – | –
12 | N#Cc1cccc(C#N)c1-c1nc2c3ccc(Cl)cc3c3ccccc3c2[nH]1 | – | – | 1.5 | IC50 [4]: > 30000 nM; half-life [15]: 1.3 h; IC50 (A549): > 40000 nM; ED50 (Cavia porcellus): 100 mg/kg; remaining at 2 h [6]: 90%; IC50 [9]: 100 nM
13 | CS(=O)(=O)c1ccc2c(c1)c1cc(Cl)ccc1c1nc(-c3c(C#N)cccc3C#N)[nH]c21 | > 10000 | – | – | –
14 | N#Cc1cccc(C#N)c1-c1nc2c3ccc(Cl)cc3c3cc(C#Cc4ccncc4)ccc3c2[nH]1 | 390 | – | – | –
15 | CC(C)(O)Cc1ccc2c(c1)c1cc(OCC3CC3)ccc1c1nc(-c3c(C#N)cccc3C#N)[nH]c21 | 350 | 3 | 5.5 | remaining at 2 h [6]: > 99%; bioavailability [11]: 36%

More lines, main results first:

Row | IC50 (Blood [1]) [nM] | IC50 (Prostaglandin E synthase [3]) [nM] | Compound | half-life [2] [h] | also measured
16 | 380 | – | N#CCCCOc1ccc2c(c1)c1cc(Cl)ccc1c1nc(-c3c(C#N)cccc3C#N)[nH]c21 | – | –
17 | 370 | 1 | CCc1ccc2c(c1)c1cc(C#CC(C)(C)O)ccc1c1[nH]c(-c3c(C#N)cccc3C#N)nc21 | 7 | –
18 | 290 | 3 | CC(C)COc1ccc2c(c1)c1cc(CC(C)(C)O)ccc1c1nc(-c3c(C#N)cccc3C#N)[nH]c21 | 1.3 | bioavailability [11]: 30%
19 | 150 | – | CC(C)CCOc1ccc2c(c1)c1cc(CC(C)(C)O)ccc1c1[nH]c(-c3c(C#N)cccc3C#N)nc21 | 4.8 | remaining at 2 h [6]: 30%; bioavailability [11]: 46%; remaining at 2 h [10]: 8%
20 | 220 | 0.9 | CC(C)(O)Cc1ccc2c(c1)c1cc(OCCC3CC3)ccc1c1nc(-c3c(C#N)cccc3C#N)[nH]c21 | 1.6 | bioavailability [11]: 76%
21 | 140 | – | CC(C)(O)Cc1ccc2c(c1)c1cc(OCCC3CC3)ccc1c1nc(-c3c(C#N)cc(F)cc3C#N)[nH]c21 | – | Activity (Blood [13]): inactive; IC50 (A549): > 40000 nM; Activity (Blood [5]): inactive; ED50 (Cavia porcellus): 14 mg/kg; IC50 (Blood [7]): > 40000 nM; Activity (Blood [8]): inactive
22 | 76 | 1 | CC(C)(O)C#Cc1ccc2c(c1)c1cc(C#CC3CC3)ccc1c1nc(-c3c(C#N)cccc3C#N)[nH]c21 | 40 | –
23 | 1400 | – | CC(C)(O)c1ccc2c(c1)c1cc(Cl)ccc1c1nc(-c3c(C#N)cccc3C#N)[nH]c21 | – | –

Reference: ChEMBL document CHEMBL1156058, “Discovery of disubstituted phenanthrene imidazoles as potent, selective and orally active mPGES-1 inhibitors” (Bioorg Med Chem Lett, 2009)
